An excerpt weighted towards active compounds, which were near 2.9% of everything screened.
SENP8 block-1: SENP8 (human) protease inhibition | Q96LD8 | recombinant SENP8, Nedd8 substrate fluorescence | inhibition, % at 20 µM | 360,000 compounds, 0.64% hits; in the data active = inhibition mostly above about 40%, no sharp cut-off; inactive = mostly below about 27%
Target sequence (Q96LD8 whole entry, looked up): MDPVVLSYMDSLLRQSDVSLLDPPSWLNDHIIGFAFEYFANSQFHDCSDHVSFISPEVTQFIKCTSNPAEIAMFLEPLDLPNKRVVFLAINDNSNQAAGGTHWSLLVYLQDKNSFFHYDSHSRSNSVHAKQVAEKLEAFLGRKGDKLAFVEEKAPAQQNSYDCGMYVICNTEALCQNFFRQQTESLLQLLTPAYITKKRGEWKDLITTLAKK
SENP1 FRET inh: inhibitors of human SENP1 SUMO protease catalytic domain; Q9P0U3; recombinant SENP1 catalytic domain, CyPet-SUMO1-YPet FRET cleavage; inhibition, % at 10 µM; 360,000 compounds, 0.21% hits; AID 624204;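 active = inhibition at least 30% at 10 µM, raw YFP signal under a set limit, fluorescence ratio 0.5 to 1.5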;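 note: 0% = enzyme with DMSO and 100% = no enzyme wells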
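Test system: recombinant human SENP1 catalytic domain, His6-tagged / Medium: pH 8 Tris buffer with EDTA, NaCl, BME, BSA, NP40, catalase / Also added: SUMO1 FRET substrate flanked by Cypet and Ypet, 25 nM / Times: 50 min reaction at room temperature / Signal: FRET, CFP and YFP emission / Control set: no-enzyme low control and enzyme-plus-DMSO high control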
SENP6 block: inhibitors of human SENP6 protease | Recombinant SENP6 catalytic domain, aminoluciferin luminescence | AID 2599 | 330,000 compounds, 1.8% hits | inhibition, % at 10 µM | Q9GZR1;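 active = inhibition above about 50% at the single tested dose, limit read from the data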;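 note: plate controls were DMSO wells with enzyme for no effect and DMSO wells lacking enzyme for full effect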
SENP8 block-2: SENP8 protease inhibition; 330,000 compounds, 1.2% hits; inhibition, % at 10 µM; Q96LD8; AID 2540; purified SENP8, Z-RLRGG-aminoluciferin cleavage, luminescence; in the data active = inhibition above about 50%
Apaf-1 inh: blocks human Apaf-1 apoptosome activity; 330,000 compounds, 0.71% hits; inhibition, % at 20 µM; reconstituted apoptosome caspase-3 activity, DEVD-Rh110 fluorescence; O14727; active = inhibition of at least 40% at 20 µM;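 note: plate controls were DMSO wells for no effect and DEVD-CHO caspase inhibitor wells for full effect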
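Assay system: Apoptosome proteins | Medium: pH 7.5 Hepes buffer with CHAPS, BSA, DTT | Also added: Cytochrome c and DEVD-Rh110 substrate | Times: 30 min plus 50 min, RT | Detection: Rhodamine 110 fluorescence at Ex 480/Em 540 nm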
SENP7 block: SENP7 protease inhibition. inhibition, % at 5 µM. 330,000 compounds, 1.5% hits. recombinant SENP7, Z-RLRGG-aminoluciferin luminescence, 40 min;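 active = inhibition above about 50% at the single test dose, limit read from the data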;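 note: plate controls were DMSO with enzyme for no effect and no enzyme buffer wells for full effect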
Target sequence (Q9BQF6 706-1050 limits assumed): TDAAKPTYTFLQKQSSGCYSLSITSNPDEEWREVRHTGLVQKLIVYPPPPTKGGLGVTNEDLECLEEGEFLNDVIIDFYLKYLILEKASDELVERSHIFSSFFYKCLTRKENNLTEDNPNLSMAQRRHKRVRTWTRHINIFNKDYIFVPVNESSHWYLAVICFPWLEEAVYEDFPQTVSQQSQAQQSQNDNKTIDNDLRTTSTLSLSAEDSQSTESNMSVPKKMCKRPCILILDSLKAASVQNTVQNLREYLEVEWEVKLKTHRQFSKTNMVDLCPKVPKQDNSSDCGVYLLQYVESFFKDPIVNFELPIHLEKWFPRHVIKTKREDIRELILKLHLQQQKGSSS
SENP8 conf: confirmation of human SENP8 protease inhibitors | shares compounds with SENP7 block | Recombinant SENP8, Z-RLRGG-aminoluciferin luminescence, 60 min | inhibition, % at 12.5 µM | 6,200 compounds, 40% hits;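 active = mean inhibition across replicates above about 50%, limit read from the data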
SENP6 conf: human SENP6 inhibition, confirmed; shares compounds with SENP7 block; recombinant SENP6, Z-RLRGG-aminoluciferin luminescence; inhibition, % at 12.5 µM; 6,200 compounds, 58% hits
SENP7 confirm: human SENP7 inhibition, confirmed. shares compounds with SENP7 block. recombinant SENP7, Z-RLRGG-aminoluciferin luminescence, 40 min. inhibition, % at 12.5 µM. 6,200 compounds, 69% hits. AID 488917
Casp3 select: selectivity test for SENP inhibitors: human caspase-3 inhibition. 6,200 compounds, 60% hits. inhibition, % at 12.5 µM. purified caspase-3, Z-DEVD-aminoluciferin luminescence, 60 min. shares compounds with SENP7 block;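 active = mean inhibition above about 50%, limit read from the data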;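 note: plate controls were enzyme with DMSO for no effect and wells without caspase-3 for full effect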
Target sequence (P42574 28-227 limits assumed): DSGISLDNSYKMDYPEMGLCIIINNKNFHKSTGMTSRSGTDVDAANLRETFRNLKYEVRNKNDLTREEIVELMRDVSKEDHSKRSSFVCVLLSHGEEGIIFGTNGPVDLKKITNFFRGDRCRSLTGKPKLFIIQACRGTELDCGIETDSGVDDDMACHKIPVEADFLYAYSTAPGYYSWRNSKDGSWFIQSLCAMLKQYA
Luc interf: interferes with luciferase luminescence in SENP counter-screen | shares compounds with SENP7 block | Pre-incubated SENP8/Z-RLRGG-aminoluciferin, luciferase luminescence interference | inhibition, % at 12.5 µM | 6,200 compounds, 39% hits;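 active = mean inhibition above about 50% when retested at one dose, limit read from the data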;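 note: plate controls were DMSO wells with completed reaction for no effect and substrate without enzyme for full effect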
The depositor's hits bear a star; nt = no result given.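 Rule for the calls, unless noted: active = mean inhibition above about 50% in the one-dose retest (limit read from the data); inactive = the rest.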

SMILES	SENP8 block-1	SENP1 FRET inh	SENP6 block	SENP8 block-2	Apaf-1 inh	SENP7 block	SENP8 conf	SENP6 conf	SENP7 confirm	Casp3 select	Luc interf
CCN1CCN(Cc2ccc(NC(=O)c3ccc(C)c(NC(=O)C4=NN(c5ccccc5)C(=O)C4)c3)cc2C(F)(F)F)CC1	-46.2	-2.5	-7.3	-7.5	24.1	13.7	nt	nt	nt	nt	nt
COc1ccc2c(c1)C(=O)c1ccccc1CO2	-10.7	0.2	56.2*	23.1	-3.4	-5.2	70.4*	74.5*	91.1*	66.8*	67.3*
Cc1cc(C(=O)N/N=C/c2ccc3c(c2)OCO3)c(C)o1	-15.1	2.4	73.9*	70.4*	2.5	76.6*	85.9*	83.6*	97.2*	92.9*	58.2*
CC(C)N(Cc1ccccc1)C(=O)COC(=O)CCC(=O)c1ccc(F)cc1	5.9	1.0	1.0	-0.7	-4.9	1.4	nt	nt	nt	nt	nt
O=C(/C=C\Nc1ccccn1)c1ccccc1	-208.8	-16.4	95.3*	89.9*	4.3	96.7*	95.8*	96.5*	101.8*	97.0*	94.4*
O=c1c2c(nc3n1CCCCC3)sc1c(O)c(Br)ccc12	6.5	-0.3	64.5*	26.2	-8.8	33.6	58.7*	58.8*	86.8*	69.3*	13.9
Cc1ccc(/C(C#N)=C\c2ccc(N3CCOCC3)o2)cc1	-26.5	-25.8	-20.2	-8.2	-17.0	-1.7	nt	nt	nt	nt	nt
Cc1cccc(N2CCN(C(=O)c3c(-c4ccccc4)noc3C)CC2)c1C	0.1	0.9	4.8	4.6	20.2	0.9	nt	nt	nt	nt	nt
COc1cccc(-c2ncc3ccccc3c2COC(=O)CCCC(=O)O)c1	3.8	1.4	2.0	5.8	-0.8	8.6	nt	nt	nt	nt	nt
Cc1nc2sc(-c3ccccc3)cc2c(=O)n1/N=C/N(C)C	-234.8	-0.3	-20.9	6.5	-5.5	7.2	nt	nt	nt	nt	nt
Cc1ccc(/C(N)=N/OC(=O)c2cccs2)cc1	8.8	1.7	73.0*	68.3*	-6.4	67.3*	58.4*	64.9*	91.2*	73.0*	60.1*
O=C(Oc1ccc2ccc(O)cc2c1)c1ccccc1Cl	11.5	0.6	89.1*	73.8*	-2.7	70.1*	-20.3	76.2*	91.0*	33.5	67.0*
O=c1[nH]c(C(Cl)(Cl)Cl)nc2ccc3ccccc3c12	7.1	-11.9	87.5*	73.6*	11.2	-11.3	-24.0	70.7*	79.5*	59.6*	18.4
C#CCOCCOCCOCCNc1nc(N2CCN(C(=O)Cn3cc(CCCN=C(N)N)nn3)CC2)nc(N2CCN(C(=O)[C@H]([C@@H](C)CC)n3cc(CCCCN)nn3)CC2)n1	24.3	0.0	-17.2	-7.2	8.0	0.9	nt	nt	nt	nt	nt
Clc1ccc(COn2c(-c3ccccc3)nc3ccccc32)cc1	-6.1	-0.4	10.3	1.5	14.1	1.3	nt	nt	nt	nt	nt
Cc1ccc(Sc2ncccc2COC(=O)Nc2c(C)cccc2C)cc1	19.5	4.0	-0.6	10.5	16.4	-6.9	nt	nt	nt	nt	nt
Nc1nc2ccccc2n1/N=C/c1ccc2c(c1)OCO2	5.9	1.0	90.4*	84.2*	10.3	90.0*	86.1*	86.5*	97.6*	85.5*	82.0*
COc1cc(OC)cc(-c2nc3ccccc3s2)c1	-63.4	0.9	4.3	81.4*	7.9	91.0*	91.5*	93.3*	99.9*	82.4*	76.8*
Cc1ccc(N(C)C(=O)c2cc(S(=O)(=O)N3CCc4ccccc43)cn2C)cc1	3.4	1.8	-13.9	-10.3	19.2	-12.6	nt	nt	nt	nt	nt
Cn1c(=O)c2[nH]c(C3CC3)nc2n(C)c1=O	8.7	3.3	nt	nt	nt	nt	nt	nt	nt	nt	nt
Cc1ncoc1C(=O)Nc1cccc(Cl)c1	7.4	1.9	50.2*	34.9	-11.6	63.9*	60.2*	58.5*	86.0*	79.8*	56.9*
ClCCn1c(CCl)nc2ccc(Cl)cc21	18.0	1.8	nt	nt	nt	nt	nt	nt	nt	nt	nt
O=C(Nc1nnc(-c2ccccc2)s1)c1ccccc1O	-250.3	-2.5	80.0*	84.5*	17.0	63.3*	17.2	29.8	15.2	16.3	7.0
Cc1ccc(-c2nc(N=Nc3ccc(O)cc3)n[nH]2)cc1	24.7	-0.7	11.2	3.2	-2.7	1.0	nt	nt	nt	nt	nt
CC1=NN(c2ccccc2)C(=O)/C1=C\c1cn(C)c2ccccc12	25.7	4.9	-10.3	-0.5	17.5	5.9	nt	nt	nt	nt	nt
SMILES	SENP8 block-1	SENP1 FRET inh	SENP6 block	SENP8 block-2	Apaf-1 inh	SENP7 block	SENP8 conf	SENP6 conf	SENP7 confirm	Casp3 select	Luc interf
CCOc1ccc2oc(C(=O)Nc3cc(C)ccn3)c(C)c2c1	-220.2	-7.0	93.1*	89.5*	16.3	97.0*	37.8	62.8*	76.4*	82.9*	21.5
O=[N+]([O-])c1ccc2nc(-c3ccncc3)[nH]c2c1	20.0	-1.0	78.2*	64.3*	-9.3	51.0*	39.3	59.9*	88.4*	85.6*	73.5*
CCN(CC)C(=O)C1=C(C)N(Cc2ccccc2)C(=O)C(CC(=O)NCCN2CCOCC2)C1 (centres undefined)	0.4	2.3	nt	nt	nt	nt	nt	nt	nt	nt	nt
COc1cc(/C=N/O)ccc1OCc1ccc(Cl)cc1	nt	nt	75.1*	42.8	-9.1	58.7*	64.1*	63.6*	86.2*	41.8	67.8*
O=C(Nc1ccc(F)cc1)Nc1ccc2c(c1)CCC2	0.3	0.9	-9.5	-10.2	3.8	30.5	nt	nt	nt	nt	nt
Cc1ccc(C(C)C)c(OCC(=O)NNC(=O)Cc2ccc(S(=O)(=O)N3CCOCC3)s2)c1	-12.2	-2.8	6.7	2.2	11.8	-1.7	nt	nt	nt	nt	nt
O=C(CC(Nc1ccc(Cl)cc1)C(=O)O)c1ccccc1 (centres undefined)	-107.7	-25.7	92.1*	76.9*	-2.3	81.2*	41.9	86.0*	77.9*	67.2*	35.3
COc1ccccc1CN=c1c([N+](=O)[O-])nn(-c2ccc3c(c2)OCCO3)n1O	26.1	-1.9	46.2	22.5	3.6	59.1*	-10.9	1.9	-9.0	7.5	0.5
CCOCC(=O)Nc1nc2ccc(OCC)cc2s1	7.8	1.0	71.4*	36.9	-5.5	62.6*	56.0*	50.8*	81.1*	78.8*	61.8*
Cc1cccc(NC(=O)c2ccc(F)c(S(=O)(=O)NCc3ccco3)c2)c1	-4.5	-1.0	51.9*	38.2	6.0	36.2	39.2	32.9	63.3*	43.7	51.0*
CC(C)[C@@H](CO)NC(=O)c1ccc2c3n(nc2c1)-c1ccccc1CO3	-123.2	0.6	84.2*	81.7*	5.8	49.6	91.1*	90.8*	98.4*	95.3*	62.5*

Bioassay records deposited in PubChem BioAssay by Sanford-Burnham Center for Chemical Genomics.
